PfGluPho inh: PfG6PD enzyme inhibitors, primary screen, biochemical, fluorescence intensity, uHTS; 350,000 compounds, 0.78% hits; inhibition, % at 20 µM; glucose-6-phosphate dehydrogenase-6-phosphogluconolactonase (Plasmodium falciparum 3D7); PfGluPho enzyme, NADPH resazurin-diaphorase fluorescence;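 active = inhibition reaching at least a set limit at 20 µM in the primary screen, cut at about 59% in these data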
HKDC1 inhibitor: HKDC1 hexokinase inhibitors, primary screen, biochemical, fluorescence, uHTS; Q2TB90; 340,000 compounds, 0.16% hits; AID 493160, 2011; recombinant HKDC1, G6PDH/diaphorase resazurin coupled fluorescence; inhibition, % at 20 µM;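 active = inhibition above about 35% when tested at 20 µM, limit read from the data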
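Incubation: 90 min at room temperature in dark / Material: recombinant HKDC1 (HK5) hexokinase enzyme, produced in-house / Quantity: enzyme 5 µg/mL final / Compound: one dose of 20 µM, 1% DMSO / Reagent: glucose and ATP substrates / Buffer or medium: Tris pH 8.0 buffer with MgCl2, Tween-20, BSA, BME / Technique: resorufin fluorescence at 613 nm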
M18AAP inhibitor: PfM18AAP inhibitors, malaria aminopeptidase, primary screen, biochemical, QFRET, recombinant enzyme. M18 aspartyl aminopeptidase (Plasmodium falciparum 3D7). H-Glu-NHMec fluorogenic cleavage. AID 1822, 2009. inhibition, % at 7.35 µM. 290,000 compounds, 1.2% hits;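 active = inhibition above the campaign mean inhibition over all tested compounds plus 3 SD, cut at about 28% in these data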
Neddyl block: inhibitors of cullin neddylation, primary screen, biochemical, TR-FRET, uHTS, NAE and Ubc12; inhibition, % at 25 µM; 360,000 compounds, 0.58% hits; AID 651699, 2012; in the data active = inhibition above about 36%
Target sequence (P61081 whole entry, looked up): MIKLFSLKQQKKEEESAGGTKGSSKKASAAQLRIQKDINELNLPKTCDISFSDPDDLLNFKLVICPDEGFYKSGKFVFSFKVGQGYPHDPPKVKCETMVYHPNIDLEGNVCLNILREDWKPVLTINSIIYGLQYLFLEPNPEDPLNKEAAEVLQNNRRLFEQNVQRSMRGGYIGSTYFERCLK
Target sequence (Q13564 whole entry, looked up): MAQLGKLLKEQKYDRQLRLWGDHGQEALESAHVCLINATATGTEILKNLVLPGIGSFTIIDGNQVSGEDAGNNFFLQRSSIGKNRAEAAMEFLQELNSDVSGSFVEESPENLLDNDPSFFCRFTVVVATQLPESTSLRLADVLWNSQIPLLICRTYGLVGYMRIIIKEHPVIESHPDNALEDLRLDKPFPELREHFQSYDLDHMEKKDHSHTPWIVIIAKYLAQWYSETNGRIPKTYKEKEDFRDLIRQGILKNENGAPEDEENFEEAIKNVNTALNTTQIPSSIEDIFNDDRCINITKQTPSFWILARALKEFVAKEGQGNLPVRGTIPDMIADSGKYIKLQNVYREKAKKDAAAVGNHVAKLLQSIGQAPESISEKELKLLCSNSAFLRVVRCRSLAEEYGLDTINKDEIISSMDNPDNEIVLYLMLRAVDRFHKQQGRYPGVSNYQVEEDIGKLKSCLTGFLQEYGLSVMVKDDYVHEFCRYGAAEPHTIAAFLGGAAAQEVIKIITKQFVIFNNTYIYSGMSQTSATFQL
Neddyl inh conf: blockade of NEDD8 conjugation to cullin – biochemical, TR-FRET, single concentration, confirmation; shares compounds with Neddyl block; calls only at 25 µM; 1,800 compounds, 13% hits; AID 652217, 2013; TR-FRET cullin neddylation biochemical assay; in the data active = inhibition above about 40%;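 note: neddylation substrate is the cullin 1 ring ligase complex with SKP2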
Numbers stand for hits; – = inactive; · = not tested or not shown; + = active, no number. Sampled rows, rich in hits. Any-hit rate of the full collection: about 2.2%.

SMILES	PfGluPho inh	HKDC1 inhibitor	M18AAP inhibitor	Neddyl block	Neddyl inh conf
CCc1c(C)n2nc(C)cc2[nH]c1=O	–	–	–	46.9	+
C[C@@H]1[C@H](O)C[C@@]23COC(=O)C2=CCC[C@@H]3[C@@]1(C)CC/C(=C/CO)CO	–	–	·	–	·
CC(OC(=O)c1snc(C(=O)NC2CCCCC2)c1N)C(=O)NC(C)(C)C (stereo not given)	–	–	–	40	+
COc1ccc(C(=O)COC(=O)CCc2ccccc2)cc1	–	–	30	–	·
C#CCOc1ccc(C2C(C#N)=C(N)Oc3cc(O)ccc32)cc1 (stereo not given)	–	–	–	56.2	–
O=C(Nc1cc(S(=O)(=O)N2CCCCC2)ccc1O)c1ccccc1NS(=O)(=O)c1ccc(F)c(F)c1	–	–	–	51	–
CCOC(=O)C1=C(C)NC(C)=C(C(=O)OCC)C1C(=O)OCC(N)=O	–	–	–	–	·
CCOC(=O)Cn1nc(/C=C/c2ccc(C)cc2)ccc1=O	–	–	–	·	·
Cc1cc(C)c(NC(=O)c2ccc3c(c2)NC(=O)C(C)S3)c(C)c1 (stereo not given)	–	–	·	–	·
COc1c(C(=O)Nc2nnc(C3CC3)s2)csc1Cl	–	–	–	–	·
CCNc1nc(=S)nc(NC(C)C)[nH]1	–	–	30	–	·
O=C(NCCN1CCOCC1)c1ccc2c(c1)N(Cc1ccccc1F)C(=O)c1ccccc1S2	–	–	–	–	·
O=C(NCc1ccco1)C1Cc2c(-c3cccc(F)c3)ccnc2O1 (stereo not given)	·	·	·	–	·
COC(=O)c1ccccc1NC(=O)C(=O)NCC1CCCO1 (stereo not given)	–	–	–	–	·
CCc1noc(C)c1C(=O)OCC(=O)NCc1ccccc1OC	–	–	·	–	·
CCCn1c(=O)[nH]c(=O)c2c1nc(-c1ccc(OC(F)F)c(OC)c1)n2CCOC	–	–	–	39	–
Nc1ccc(C(=O)N2CCN(S(=O)(=O)c3ccc4c(c3)OCCO4)CC2)cc1[N+](=O)[O-]	–	–	–	–	·
COc1ccc(C2C(C#N)=C(N)Oc3cc(O)ccc32)cc1Cl (stereo not given)	–	–	–	48.4	–
CNc1c(NS(=O)(=O)c2ccc(C(C)(C)C)cc2)c(=O)oc2ccccc12	–	–	–	42	–
Cc1cc(-c2ccc(NS(=O)(=O)c3ccccc3)c(C)c2)ccc1NS(=O)(=O)c1ccccc1	–	–	·	–	·
Cn1nc(C(F)(F)F)c(-c2cccc(C(F)(F)F)c2)c1NC(=O)c1ccco1	–	–	–	43	–
CC(C)Cn1cc(C(=O)NCc2cccs2)c2c3ccccc3n(C)c2c1=O	–	–	–	40.5	–
Cc1csc2ncc(C(=O)NCCc3ccccc3)c(=O)n12	–	–	–	46.7	–
Clc1ccc(C2=NNC(=NCc3ccc4c(c3)OCO4)SC2)cc1	–	–	–	–	·
Cc1nnc(N=c2ssnc2Cl)o1	116	–	·	–	·
SMILES	PfGluPho inh	HKDC1 inhibitor	M18AAP inhibitor	Neddyl block	Neddyl inh conf
CCOC(=O)Cn1nc(/C=C/c2ccccc2)ccc1=O	–	–	–	43.4	+
O=C(Nc1nc2ccccc2n1CCN1CCCC1)c1ccc(Cl)cc1	–	–	–	–	·
Cc1ccc(/C=N/Nc2nnc(Cc3ccccc3)c(=O)[nH]2)o1	–	–	–	–	·
COc1cc(OC)cc(C(=O)NNC(=O)CNC(=O)c2cccs2)c1	–	–	·	–	·
COc1ccc(-n2cc(CNCc3cccnc3)c(-c3cccc(F)c3)n2)cc1	–	–	–	48	+
Cc1nc2c(C#N)cnn2c2c1CCN2CC1CCCO1 (stereo not given)	–	–	–	43	–
Oc1ccc(C(=S)N2CCN(c3cccc(Cl)c3)CC2)cc1	–	–	–	–	·
Cn1nccc1C(=O)N1CCN(c2cccc(C(F)(F)F)c2)CC1	–	–	–	–	·
Cc1occc1C(=O)Nc1nnc(C(F)(F)F)s1	–	–	–	–	·
CCCN1CCN(CCCNC(=O)c2ccc(CS(=O)c3ccccc3C)o2)CC1 (stereo not given)	–	–	–	–	·
